Assay results from paper PMC8263925 (The Journal of General Physiology, 2021).
Substitutions are numbered along the chain they refer to.

Experiments:
Hv1 WT [1] = target: T1, Hv1 WT (Homo sapiens, UniProt Q96D96); assay: Inside-out patch, pulsed application of inhibitor to the closed channel; format: cell-based; settings: for channel inhibition under pulsed conditions: 100 µM pulses
T1 sequence (Q96D96 1-273): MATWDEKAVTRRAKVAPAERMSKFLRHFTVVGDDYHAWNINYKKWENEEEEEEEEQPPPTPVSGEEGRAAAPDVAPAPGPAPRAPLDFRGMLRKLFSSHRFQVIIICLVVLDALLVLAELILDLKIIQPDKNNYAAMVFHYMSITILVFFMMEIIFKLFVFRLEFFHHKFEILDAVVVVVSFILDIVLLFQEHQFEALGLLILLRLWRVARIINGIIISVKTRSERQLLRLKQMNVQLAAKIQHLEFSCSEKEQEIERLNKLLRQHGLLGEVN
Method in brief: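 WT channel, inside-out oocyte patches, pH 6.0. Test compound (100 µM) applied in 3 s pulses while the membrane was held closed at −40 mV, or at 0 mV or −80 mV. Current read after each pulse with a step to +120 mV. Control pulses of a reference Hv1 inhibitor given first to confirm complete washout between depolarizations.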

Hv1 WT [2] = target: T1, Hv1 WT; assay: G-V; format: cell-based
Method in brief: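 Oocytes expressing WT channel (mRNA injected 1–3 d before). Inside-out patches at 22 ± 1°C; bath and pipette 100 mM Mes, 30 mM TEA methanesulfonate, 5 mM TEA chloride, 5 mM EGTA, pH 6.0. Steps to −20 to +130 mV, tails at −40 mV, with or without 50 µM in bath. G = (Itest − Itail)/(Vtest − Vtail), rundown-corrected via reference step. Boltzmann fit gave V1/2 and slope. ≥5 patches, SEM.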

monomeric Hv1 = target: T2, monomeric Hv1 (Homo sapiens, UniProt Q96D96); assay: Inside-out patch time course of inhibition, monomeric Hv1 chimera; format: cell-based; settings: 50 µM
T2 sequence (Q96D96 97-227 limits assumed): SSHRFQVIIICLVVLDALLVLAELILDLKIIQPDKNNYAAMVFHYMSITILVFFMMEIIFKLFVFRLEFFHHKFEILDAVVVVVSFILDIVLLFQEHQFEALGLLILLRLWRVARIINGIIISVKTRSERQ

Hv1 D112E = target: T3, Hv1 D112E (Homo sapiens, UniProt Q96D96, D112E); assay: Inside-out patch time course of inhibition, mutant channel; format: cell-based; settings: 50 µM, RDT 0.1
T3 sequence (Q96D96 1-273 D112E): T1 sequence (Q96D96 1-273) with D112E
Method in brief: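 Mutant channel expressed in oocytes. Inside-out patches, pH 6.0 both sides, 22 ± 1°C. Holding −40 mV, depolarizations to +120 mV at relative depolarization time 0.1 (2 s/20 s) to follow slow kinetics, with matched WT comparison. 50 µM perfused into bath. Isochronal end-pulse current, leak- and rundown-corrected. Decay fitted with a double-exponential function for fast and slow components.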

Hv1 S181A = assay: Inside-out patch time course of inhibition, mutant channel; format: cell-based, human; settings: 50 µM
Method in brief: (§1)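 Xenopus oocytes injected with mutant-channel mRNA 1–3 d earlier, kept at 18°C in ND96. Inside-out patches at 22 ± 1°C in symmetric Mes/TEA solutions, pH 6.0. Held at −40 mV and pulsed to +120 mV at relative depolarization time 0.2 (3 s/15 s). 50 µM perfused into bath. End-pulse current leak- and rundown-corrected. Decay fitted double-exponentially (τfast, τslow, cfast, cslow); washout recovery single-exponentially (τoff).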

Hv1 R211A = assay: as above; format: cell-based, human; settings: 50 µM
Method in brief: as §1

Hv1 E153C = target: T4, Hv1 E153C (Homo sapiens, UniProt Q96D96, E153C); assay: as above; format: cell-based
T4 sequence (Q96D96 1-273 E153C): T1 sequence (Q96D96 1-273) with E153C
Method in brief: as §1

Hv1 E171Q = target: T5, Hv1 E171Q (Homo sapiens, UniProt Q96D96, E171Q); assay: as above; format: cell-based; settings: 50 µM
T5 sequence (Q96D96 1-273 E171Q): T1 sequence (Q96D96 1-273) with E171Q
Method in brief: as §1

Hv1 D185A = target: T6, Hv1 D185A (Homo sapiens, UniProt Q96D96, D185A); assay: as above; format: cell-based; settings: 50 µM
T6 sequence (Q96D96 1-273 D185A): T1 sequence (Q96D96 1-273) with D185A
Method in brief: as §1

Question: Which results are given for `Cc1[nH]c(N)nc1CCC(=O)c1cc(F)cc(F)c1` [HIF, 3-(2-amino-5-methyl-1H-imidazol-4-yl)-1-(3,5-difluorophenyl)propan-1-one]?
Answer: τ of current decay under pulsed application (Hv1 WT [1]; 100 μM for 3 s pulses, membrane at −40 mV during application, single-exponential): 46 ± 4 s; channel inhibition under pulsed conditions (Hv1 WT [1]; membrane held at 0 mV): 55 ± 3%; channel inhibition under pulsed conditions (Hv1 WT [1]; membrane held at −80 mV): 33 ± 4%; shift to more positive potentials in the V1/2 of activation (Hv1 WT [2]; 50 μM, pHi = pHo = 6.0): ~15 mV; slope of G-V curve in the presence of inhibitor (Hv1 WT [2]; 50 µM, pHi = pHo = 6.0 (11 ± 1 without HIF)): 13 ± 1 mV; V1/2 of G-V curve in the presence of inhibitor (Hv1 WT [2]; 50 µM, pHi = pHo = 6.0 (53 ± 3 mV without HIF)): 68 ± 2 mV; extent of inhibition compared with WT (monomeric Hv1): not reduced; fast component of the inhibition process (Hv1 D112E): eliminated; slow component of the inhibition process (Hv1 D112E): unaffected; higher inhibition vs WT (Hv1 S181A): 7%; reduction in τslow vs WT (Hv1 S181A): 26%; higher inhibition (decreased steady-state remaining current) vs WT (Hv1 R211A): 15%; reduction in τslow vs WT (Hv1 R211A): 64%; total extent of inhibition vs WT (Hv1 E153C; 50 µM): did not decrease; relative contribution of the slow component, cslow / (cfast + cslow) (Hv1 E153C; 50 μM, RDT = 0.2): 0.80; τoff, recovery from inhibition (Hv1 E153C; after 50 µM, RDT = 0.2): 294 ± 57 s; reduction of the extent of inhibition vs WT (Hv1 E171Q): 46%; τslow (Hv1 E171Q; too slow to be accurately quantified): > 200 s; effect of mutation on extent or time course of inhibition (Hv1 D185A): did not appreciably affect
